Measurements as given in ChEMBL document CHEMBL4118042, “Cucurbitane Glucosides from the Crude Extract of Siraitia grosvenorii with Moderate Effects on PGC-1α Promoter Activity” (J Nat Prod, 2017).

What was measured:
Type in all cases: cell-based
[1] = target: T1, Peroxisome proliferator-activated receptor gamma coactivator 1-alpha (Homo sapiens) (UniProt Q9UBK2); experiment: Activation of PGC1alpha transcriptional activity (unknown origin) expressed in HEK293 cells at 10 uM after overnight incubation by luciferase reporter gene assay relative to control
T1 sequence (whole entry): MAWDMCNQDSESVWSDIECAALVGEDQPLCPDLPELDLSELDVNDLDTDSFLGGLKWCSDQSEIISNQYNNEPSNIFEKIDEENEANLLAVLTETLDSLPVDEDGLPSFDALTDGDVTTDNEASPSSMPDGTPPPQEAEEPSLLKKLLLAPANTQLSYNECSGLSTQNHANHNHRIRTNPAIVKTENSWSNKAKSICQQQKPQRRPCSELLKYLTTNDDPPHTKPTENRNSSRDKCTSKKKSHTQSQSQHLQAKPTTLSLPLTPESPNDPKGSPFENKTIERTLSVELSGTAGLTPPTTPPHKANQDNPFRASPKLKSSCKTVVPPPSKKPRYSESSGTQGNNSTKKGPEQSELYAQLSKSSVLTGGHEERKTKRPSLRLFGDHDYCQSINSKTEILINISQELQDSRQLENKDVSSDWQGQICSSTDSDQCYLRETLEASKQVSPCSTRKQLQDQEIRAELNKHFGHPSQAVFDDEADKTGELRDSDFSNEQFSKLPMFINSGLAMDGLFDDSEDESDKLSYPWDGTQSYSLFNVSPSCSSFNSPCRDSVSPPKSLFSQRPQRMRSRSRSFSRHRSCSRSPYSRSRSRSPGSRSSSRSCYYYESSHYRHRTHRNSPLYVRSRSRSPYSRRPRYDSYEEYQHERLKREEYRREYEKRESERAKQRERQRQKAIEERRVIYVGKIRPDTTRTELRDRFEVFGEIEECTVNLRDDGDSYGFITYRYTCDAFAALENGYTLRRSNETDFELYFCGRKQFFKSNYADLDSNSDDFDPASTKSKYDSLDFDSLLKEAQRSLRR
In short: (§1)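 HEK293 cells stably carrying a luciferase reporter driven by the PGC-1α promoter, grown in high-glucose DMEM with 10% FBS, penicillin and streptomycin at 37 °C in 5% CO2. About 2800 cells per well; after 24 h, compound added at final 10 or 20 μM, or forskolin 5 μM or dexamethasone 100 nM, with equal DMSO as blank. Incubated overnight, then luciferase substrate added and luminescence read. Values normalized to DMSO (100%), mean ± SEM, Student's t test.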

[2] = target: T1, Peroxisome proliferator-activated receptor gamma coactivator 1-alpha (Homo sapiens); experiment: Activation of PGC1alpha transcriptional activity (unknown origin) expressed in HEK293 cells at 20 uM after overnight incubation by luciferase reporter gene assay relative to control; in short: as §1
[3] = target: T1, Peroxisome proliferator-activated receptor gamma coactivator 1-alpha (Homo sapiens); experiment: Activation of PGC1alpha transcriptional activity (unknown origin) expressed in HEK293 cells at 100 nM after overnight incubation by luciferase reporter gene assay relative to control; in short: as §1
[4] = target: T1, Peroxisome proliferator-activated receptor gamma coactivator 1-alpha (Homo sapiens); experiment: Activation of PGC1alpha transcriptional activity (unknown origin) expressed in HEK293 cells at 100 nM after 24 hrs by luciferase reporter gene assay relative to control; in short: as §1
[5] = target: T1, Peroxisome proliferator-activated receptor gamma coactivator 1-alpha (Homo sapiens); experiment: Activation of PGC1alpha transcriptional activity (unknown origin) expressed in HEK293 cells at 5 uM after overnight incubation by luciferase reporter gene assay relative to control; in short: as §1
[6] = target: T1, Peroxisome proliferator-activated receptor gamma coactivator 1-alpha (Homo sapiens); experiment: Activation of PGC1alpha transcriptional activity (unknown origin) expressed in HEK293 cells at 5 uM after 24 hrs by luciferase reporter gene assay relative to control

| Compound | Activity [1] | Activity [2] | also measured |
| --- | --- | --- | --- |
| C[C@H](CC[C@@H](O[C@@H]1O[C@H](CO)[C@@H](O)[C@H](O)[C@H]1O[C@@H]1O[C@H](CO)[C@@H](O)[C@H](O)[C@H]1O)C(C)(C)O)[C@H]1CC[C@@]2(C)[C@@H]3C(=O)C=C4[C@@H](CC[C@H](O[C@@H]5O[C@H](CO)[C@@H](O)[C@H](O)[C@H]5O)C4(C)C)[C@]3(C)[C@H](O)C[C@]12C | 97.8% | 122% |  |
| C[C@H](CC[C@@H](O[C@@H]1O[C@H](CO)[C@@H](O)[C@H](O)[C@H]1O[C@@H]1O[C@H](CO)[C@@H](O)[C@H](O)[C@H]1O)C(C)(C)O)[C@H]1CC[C@@]2(C)[C@@H]3CC=C4[C@@H](CC[C@H](O[C@@H]5O[C@H](CO[C@@H]6O[C@H](CO)[C@@H](O)[C@H](O)[C@H]6O)[C@@H](O)[C@H](O)[C@H]5O)C4(C)C)[C@]3(C)C(=O)C[C@]12C | 129% | 132% |  |
| C[C@@H]1C[C@H]2[C@@H]3CCC4=CC(=O)C=C[C@]4(C)[C@@]3(F)[C@@H](O)C[C@]2(C)[C@@]1(O)C(=O)CO |  |  | Activity [3]: 172%; fold change (FC) [4]: 1.7 |
| C[C@H](CC[C@@H](O[C@@H]1O[C@H](CO)[C@@H](O)[C@H](O)[C@H]1O[C@@H]1O[C@H](CO)[C@@H](O)[C@H](O)[C@H]1O)C(C)(C)O)[C@H]1CC[C@@]2(C)[C@@H]3C(=O)C=C4[C@@H](CC[C@H](O[C@@H]5O[C@H](CO[C@@H]6O[C@H](CO)[C@@H](O)[C@H](O)[C@H]6O)[C@@H](O)[C@H](O)[C@H]5O)C4(C)C)[C@]3(C)[C@H](O)C[C@]12C | 105% | 126% |  |
| C[C@H](CC[C@@H](O[C@@H]1O[C@H](CO)[C@@H](O)[C@H](O)[C@H]1O[C@@H]1O[C@H](CO)[C@@H](O)[C@H](O)[C@H]1O)C(C)(C)O)[C@H]1CC[C@@]2(C)[C@@H]3CC=C4[C@@H](CC[C@H](O[C@@H]5O[C@H](CO)[C@@H](O)[C@H](O)[C@H]5O)C4(C)C)[C@]3(C)C(=O)C[C@]12C | 107% | 123% |  |
| C=C[C@@]1(C)CC(=O)[C@]2(O)[C@@]3(C)[C@@H](O)CCC(C)(C)[C@@H]3[C@H](O)[C@H](OC(C)=O)[C@@]2(C)O1 |  |  | Activity [5]: 145%; fold change (FC) [6]: 1.4 |
